From PubChem
aDG glyco up: increases alpha dystroglycan glycosylation. Pro5-aDG cells, alpha-DG glycosylation AlphaScreen (IIH6); 0% Pro5, 100% B10-LARGE cell signal. activation, % at 10 µM. 0.22% of 360,000 active. AID 624168;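 active = activation of at least 8% versus controls, or a plate z-score of at least 8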;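 note: Pro5 are CHO cells carrying HIG-tagged alpha-DG that lacks glycosylation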
Jurkat NFkB inh: inhibitors of the PMA/ionomycin-induced NF-kB reporter in Jurkat cells; 0.53% of 330,000 active; AID 435003; inhibition, % at 4 µM; PMA/ionomycin-induced NF-kB luciferase reporter, luminescence; in the data active = inhibition above about 50%
NR2E3 ag-1: activates human photoreceptor nuclear receptor NR2E3; inhibition of corepressor binding, % at 4.78 µM; 0.12% of 320,000 active; AID 2300; GST-NR2E3/biotin-RetCOR TR-FRET, 1536-well;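 active = percent inhibition above the cutoff of mean plus 3 SD of all tested compounds, set per screening campaign, cut at about 20% in these data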;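 note: 0% = DMSO wells and 100% = biotin wells as full block of FRET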
Target sequence (Q9Y5X4 whole entry, looked up): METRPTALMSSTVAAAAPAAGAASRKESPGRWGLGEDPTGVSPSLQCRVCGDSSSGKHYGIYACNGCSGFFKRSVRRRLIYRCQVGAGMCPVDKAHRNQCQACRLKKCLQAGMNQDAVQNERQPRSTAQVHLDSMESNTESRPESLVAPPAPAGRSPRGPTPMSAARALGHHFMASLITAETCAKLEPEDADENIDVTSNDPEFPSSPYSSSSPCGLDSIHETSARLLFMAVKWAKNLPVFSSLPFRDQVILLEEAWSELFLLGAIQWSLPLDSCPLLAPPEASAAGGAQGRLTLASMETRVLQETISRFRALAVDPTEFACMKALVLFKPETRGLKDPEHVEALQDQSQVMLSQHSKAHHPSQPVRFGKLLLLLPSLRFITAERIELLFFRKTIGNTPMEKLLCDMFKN
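Material: NR2E3–RetCOR corepressor complex / Amount: 1.35 nM GST-NR2E3 / Medium: Tris pH 7.5 / Compound: single nominal compound dose of 4.8 µM / Incubation: 5 h at 4 °C / Technique: TR-FRET, Eu(K)-anti-GST donor, streptavidin-D2 acceptor, ex 340, em 617/671 nm / Read-out basis: percent loss of FRET ratio relative to control wells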
697 NFkB inh: inhibitors of the PMA/ionomycin-induced NF-kB reporter in 697 B cells; 697 B-cell NF-kB luciferase reporter, 16 h; inhibition, % at 4 µM; 0.33% of 330,000 active; in the data active = inhibition above about 35%
MPTP block: permeability transition pore inhibition. 1.4% of 360,000 active. AID 602449. isolated mouse mitochondria, Ca2+ swelling absorbance, 30 min. inhibition, % at 10 µM;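 active = inhibition of 50% or more, scaled per plate between neutral and stimulator controls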;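 note: 0% = DMSO wells given calcium and 100% = 1 mM EGTA wells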
NR2E3 ag-2: agonists of human NR2E3 nuclear receptor | Q9Y5X4 | CHO-S Gal4-NCOR/VP16-NR2E3 two-hybrid, luciferase | inhibition of corepressor binding, % at 3.98 µM | 0.35% of 360,000 active;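 active = inhibition above the mean of all tested compounds plus 3 SD, cut at about 70% in these data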;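 note: 0% = DMSO with NR2E3 transfected cells and 100% = cells lacking NR2E3 construct; higher means lower luciferase signal from less NR2E3 corepressor binding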
Rh123 counter: membrane potential counter-screen of mitochondrial pore inhibitors | shares compounds with MPTP block | AID 624504 | inhibition, % at 10 µM | isolated mitochondria, Rhodamine 123 fluorescence | 78% of 5,000 active; in the data active = inhibition above about 22%;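 note: 0% = DMSO vehicle and 100% = positive control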
MPTP abs DR: dose response confirmation of mitochondrial permeability transition pore inhibitors; shares compounds with MPTP block; isolated mitochondria swelling, absorbance; IC50, µM; 58% of 780 active; in the data active = IC50 below about 20 µM
MPTP cs DR: active in counter-screen for permeability transition pore inhibitors; shares compounds with MPTP block; isolated mitochondria counterscreen, fluorescence read-out; IC50, µM; 49% of 780 active; in the data active = IC50 below about 80 µM
* = called active by the depositor; · = not tested or not shown. An excerpt weighted towards active compounds, which were near 2.4% of everything screened.

SMILES	aDG glyco up	Jurkat NFkB inh	NR2E3 ag-1	697 NFkB inh	MPTP block	NR2E3 ag-2	Rh123 counter	others
c1csc(C2Nc3ccccc3-c3nc4ccccc4n32)c1 (stereo unspecified)	0	-60	-3	-55	52*	-24	75*
CC1CCCCC12NC(=O)N(CC(=O)c1ccc3c(c1)OCO3)C2=O (stereo unspecified)	0	-16	-4	-18	-1	-17	·
Cc1nc(N)nc(N)c1Oc1ccc(Cl)cc1	0	·	·	·	3	29	·
CC1CCCN(c2ccc(C(=O)Nc3ccc4c(c3)OCO4)cc2[N+](=O)[O-])C1 (stereo unspecified)	0	-23	2	-35	58*	-30	43*
Cc1cccc2nc(-c3ccco3)c(Nc3ccccc3)n12	0	-5	0	7	2	9	·
O=C1/C(=C/c2ccc(O)cc2)SC(=S)N1CC1CCCO1 (stereo unspecified)	0	9	-5	12	60*	5	70*
Cn1c(N)c(C(=O)COC(=O)CNC(=O)c2ccccc2Cl)c(=O)n(C)c1=O	0	10	2	18	-1	-28	·
CCOC(=O)c1sc(NC(=O)c2cccc(S(=O)(=O)N3c4ccccc4CC3C)c2)cc1C (stereo unspecified)	0	-9	-1	-20	56*	-29	38*
CC(=O)c1ccc(N2CCN(c3ccccc3O)CC2)c([N+](=O)[O-])c1	1	4	2	-9	85*	35	81*
CC1(C)CC(=O)C2=C(C1)NC1=C(C(=O)c3ccccc31)C2c1cc([N+](=O)[O-])ccc1O (stereo unspecified)	0	10	-1	-5	94*	-6	57*
COC(=O)c1ccc(NC(=O)Nc2ccccc2F)cc1	0	-122	2	-53	54*	-92	84*
C/C(=N\Nc1ccc2nncn2n1)c1ccco1	0	3	2	7	2	-16	·
CC1(C)C(=O)OC(c2cc(Br)ccc2O)C(C)(C)C1=O (stereo unspecified)	0	0	0	-4	82*	-13	89*
c1cncc(C2Nc3ccccc3-c3nc4ccccc4n32)c1 (stereo unspecified)	0	-38	-3	-1	59*	27	88*
O=C(NCCCN1CCOCC1)c1onc(CSc2ccncc2)c1C(=O)NCCCN1CCOCC1	1	8	6	7	-1	10	·
CC(C)c1ccc(CC(=O)N2CCC2(C)C(=O)Nc2ccc3c(c2)OCO3)cc1 (stereo unspecified)	0	·	·	·	0	8	·
Cc1c(C(=O)Nc2nonc2-c2ccc(F)cc2)oc2ccc(F)cc12	0	-4	0	3	81*	4	84*
COCC(=O)Nc1c(C(=O)Nc2ccccc2OC)oc2ccccc12	0	0	1	18	-3	2	·
Cc1cc(C(=O)NC(Cc2ccccc2)C(=O)O)c(C)o1 (stereo unspecified)	0	4	-4	11	-1	-22	·
O=C(NC(=S)N1CCN(c2ccccc2)CC1)c1c(F)cccc1F	0	19	-2	7	-2	2	·
CN1CCN(C2=Cc3cc(Cl)ccc3Sc3cc(F)ccc32)CC1	0	-7	1	3	91*	-14	-13
Cc1ccc(-n2c(P(C)(=O)O)nc3ccccc32)cc1	0	0	1	6	-2	5	·
COc1ccc(-c2[nH]c(-c3ccc(SC)cc3)nc2SCC(=O)Nc2nccs2)cc1	0	-23	-3	7	68*	-19	49*
Cc1cc(OC(=O)c2ccc3ccccc3c2)c([N+](=O)[O-])c(=O)[nH]1	0	-12	0	4	1	-21	·
COc1cc(C)c(NC(=S)Nc2ccc(Cl)c(Cl)c2)cc1OC	0	-5	1	-11	100*	27	82*
